GalR3 antag – blocks the human galanin receptor 3 | O60755 | HEK293 GalR3-CNG cAMP membrane potential fluorescence; galR3 body fused to GalR1 C-terminus | inhibition, % at 3 µM | actives 0.44% (n = 360,000) | AID 651719;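 active = inhibition above the screen-wide average plus 3 SD, cut at about 13% in these data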;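 also: forskolin and galanin both at EC90 stimulate the cells; cAMP rise reported by CNG channel membrane potential dye signal; 0% = forskolin plus galanin with DMSO and 100% = forskolin alone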
Rin1-Abl PPI inh – human Rin1-Abl interaction inhibition | inhibition, % at 7.35 µM | TR-FRET Rin1/Abl binding, biochemical | AID 588664 | actives 0.4% (n = 360,000); in the data active = inhibition above about 5%, passing the limit was not always enough
ASAP1 GAP inh – inhibitors of human ASAP1 ArfGAP activity; Q9ULH1; ASAP1-stimulated ARF1 GTP hydrolysis, GDP FP detection; inhibition, % at 16.5 µM; actives 0.19% (n = 360,000); AID 624377; in the data active = inhibition above about 25%;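 also: 0% = vehicle with enzyme and substrate and 100% = no enzyme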
ARFGAP1 inhibitor – inhibitors of rat ARFGAP1. Arfgap1-stimulated ARF1 GTP hydrolysis, GDP FP detection. inhibition, % at 16.5 µM. AID 651572. Q62848. actives 0.26% (n = 360,000);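 active = inhibition above a per-plate limit, mean inhibition of low control wells plus 3 SD, cut at about 25% in these data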;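 also: 0% = DMSO wells with enzyme and 100% = wells lacking Arfgap1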
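material = rat Arfgap1 catalytic domain, aa 1-136 | also added = human ARF1(Δ1-17)-GTP substrate | compound dosing = one concentration, 16.5 µM, DMSO 1.26% | times = GTP hydrolysis reaction 2 h at 25 °C | measured by = FP, GDP Alexa 633 tracer displaced from anti-GDP antibody, 620/688 nm | evaluation = percent inhibition of Arfgap1-stimulated GTP hydrolysis | replication = single well per compound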
ARFGAP1 confirm – rat ARFGAP1 inhibition, confirmed; ARFGAP1-stimulated ARF1 GTP hydrolysis, GDP tracer FP; inhibition, % at 16.5 µM; shares compounds with ARFGAP1 inhibitor; actives 30% (n = 890);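 active = average inhibition over triplicates above the hit cutoff set in the earlier primary screen, cut at about 25% in these data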;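 also: 0% = Arfgap1 plus ARF1-GTP with DMSO and 100% = wells lacking Arfgap1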
Target sequence (Q62848 whole entry, looked up): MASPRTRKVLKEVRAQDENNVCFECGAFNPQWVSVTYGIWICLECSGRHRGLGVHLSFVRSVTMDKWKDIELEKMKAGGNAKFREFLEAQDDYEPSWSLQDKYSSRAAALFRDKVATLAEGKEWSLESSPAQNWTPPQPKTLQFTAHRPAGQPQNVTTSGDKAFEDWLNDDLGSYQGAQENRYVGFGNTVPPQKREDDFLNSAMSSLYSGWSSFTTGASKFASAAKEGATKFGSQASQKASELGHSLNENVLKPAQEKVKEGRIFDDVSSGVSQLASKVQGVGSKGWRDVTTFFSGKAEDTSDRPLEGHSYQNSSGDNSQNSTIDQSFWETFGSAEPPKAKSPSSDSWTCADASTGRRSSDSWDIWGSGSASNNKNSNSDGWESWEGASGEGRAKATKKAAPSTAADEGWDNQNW
* = called active by the depositor; nt = not tested or not shown. Most compounds without a hit are left out; they make up all but 1.2% or so of the library.

SMILES | GalR3 antag | Rin1-Abl PPI inh | ASAP1 GAP inh | ARFGAP1 inhibitor | ARFGAP1 confirm
CCCCOCC1CN(CCCC)S(=O)(=O)c2c(cccc2Sc2ccc(OC)c(OC)c2)O1 (stereo not given) | -3 | nt | 10 | -14 | nt
O=C(Nc1ccc(CN2CCOCC2)cc1)c1ccc(-c2cc(Cl)ccc2Cl)o1 | -5 | -3 | 13 | 37* | 25*
Fc1ccc(-c2nnc(Cc3ccc(Cl)cc3)o2)cc1 | -2 | -2 | 1 | 40* | -2
N#Cc1c(-c2ccccc2)nc(SCC(=O)N(c2ccccc2)c2ccccc2)[nH]c1=O | -5 | -3 | 5 | -18 | nt
C=CCn1c(=NC(=O)c2cccs2)sc2cccc(OC)c21 | -4 | -5 | -1 | 31* | 0
O=S1(=O)N[C@@H](Cc2ccccc2)COc2cccc(N3CCCCC3)c21 | -5 | nt | -9 | 13 | nt
CCOC1=C2[C@H](c3ccccc3)N(S(=O)(=O)c3ccc(C)cc3)[C@H](C(C)C)[C@H]2C(C#N)(C#N)C(C#N)(C#N)C1 | -4 | nt | 0 | 2 | nt
Cc1ccc(C(=O)NCCCNc2ccc(C(F)(F)F)cc2[N+](=O)[O-])cc1 | -6 | 0 | -11 | 25* | 4
C/C(=N/NC(=O)c1cccs1)c1ccc(NC(=O)COc2ccc(Cl)cc2Cl)cc1 | 0 | 3 | 9 | 38* | 53*
O=c1[nH]c2ccccc2nc1-c1c[nH]c2ccccc12 | -12 | 2 | 4 | 26* | 13
CCN=c1scc(C)n1/N=C/c1cc(Br)c(O)c(Br)c1 | -7 | -3 | 7 | -1 | nt
O=C(CSc1nnc(COc2ccc(Cl)cc2)o1)NC1CC2CCC1C2 (stereo not given) | -8 | 0 | 0 | 30* | 3
O=C(CN(C(=O)c1csnn1)c1ccccc1F)NCc1ccc2c(c1)OCO2 | -8 | 2 | 4 | 25* | 4
O=C(/C=C/c1ccco1)Nc1ccc(C(=O)N2CCOCC2)cc1 | 2 | -4 | -17 | -1 | nt
CCN(CC)C(=O)CN(c1cccc(C(F)(F)F)c1)S(C)(=O)=O | -4 | -1 | 7 | 31* | -6
CCOC(=O)C1(C(=O)OCC)N=C(c2ccccc2)C=C1c1ccccc1 | -7 | nt | -4 | -20 | nt
C[C@@H]1ON(C)[C@H]2C[C@H]3c4cc(Br)ccc4CCN3C[C@@H]12 | -8 | nt | -1 | -8 | nt
CCC1CCCCN1CCCNC(=O)c1ccc2c(c1)c(C)c(C)n2C (stereo not given) | -1 | 1 | 11 | 11 | nt
CCOc1ccc(-c2nnn(CC(=O)NCc3ccc4c(c3)OCO4)n2)cc1 | 11 | 5 | -3 | 29* | 12
Cc1cccnc1Nc1nc(-c2ccc(O)cc2O)cs1 | 2 | 2 | 21 | 34* | 18
CCOc1cc(/C=C2\SC(=N)N(c3nonc3N)C2=O)ccc1OCCN1CCOCC1 | -10 | 0 | 23 | 32* | 38*
COC(=O)C[C@@H]1C[C@H]2c3cc(NC(=O)Nc4ccccc4F)ccc3O[C@H]2[C@@H](CO)O1 | -1 | nt | 3 | 0 | nt
Nc1ccc2cc3[nH]c4cc(N)ccc4c3nc2c1 | -6 | -187 | 11 | 46* | 73*
Cc1ccc(NC(=O)CSc2nnc(-c3cccnc3)s2)cc1 | 1 | 2 | -19 | 15 | nt
CCC(C)[C@H](NC(=O)OC(C)(C)C)C(=O)N/N=C/c1ccc2cc(OC)ccc2n1 (stereo not given in full) | 0 | -3 | -15 | 3 | nt
SMILES | GalR3 antag | Rin1-Abl PPI inh | ASAP1 GAP inh | ARFGAP1 inhibitor | ARFGAP1 confirm
Clc1ccc2c(N/N=C/c3cccc(Br)c3)ccnc2c1 | -7 | -5 | 16 | 38* | 63*
Cc1ccc(S(=O)(=O)N/N=C\c2cn(CC(N)=O)c3ccccc23)cc1 | -3 | 2 | 0 | 30* | -7
COc1ccc(OCc2nnc(SCC(=O)c3ccccc3)o2)cc1 | -2 | 3 | -11 | 32* | 8
CC(C)(CO)CNC1CCCN(C2Cc3ccccc3C2)C1 (stereo not given) | -4 | 2 | 7 | 25* | 3
C#CCN(Cc1cccc(F)c1)C(=O)c1nnc2c3cc(F)ccc3n(S(=O)(=O)c3ccc(OC)cc3)c2n1 | -6 | nt | 10 | 13 | nt
Cc1cc(=O)oc(C)c1C(=O)N1CCN(C)CC1 | -7 | -4 | 13 | 25* | -1
CCCN1CCCCC(NC(C)=O)C1=O (stereo not given) | -4 | nt | -8 | 11 | nt
